From the RNAGym collection of RNA variant scans (doi:10.1126/science.aae0568) come the findings set out here.

This sample holds only a part of the variants without activity.

B1: tRNA (parent)
chain: GUUCCGUUGGCGUAAUGGUAACGCGUCUCCCUCCUAAGGAGAAGACUGCGGGUUCGAGUCCCGUACGGAACG

The variants in the series derive from B1. In words: yeast fitness relative to wild type (ratio to wild type); higher = fitter; tRNA-Arg(CCU), competitive growth, 37 C, YPD. The method in brief: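 Variants of the tRNA-Arg(CCU) gene were chemically synthesised with a 3% per-site mutation rate across 69 sites and placed at the native genomic locus in Saccharomyces cerevisiae. Six parallel replicates of the pooled strains were competed in YPD at 37°C for 24 hours, and gene amplicons from the start and end populations were read by 100-nucleotide paired-end sequencing. Darwinian fitness relative to wild type was derived from changes in genotype frequencies. Genotypes required ≥ 100 starting reads, and estimates < 0.5 were set to 0.5.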
Regarding G38C G41C C66U, the yeast fitness was at most 0.5.
Consider G41A C62U A69U, for which the yeast fitness stood at 0.619.
As for G38U C60A, the yeast fitness worked out at 0.541.
The value for A40C A42U C49G was 0.624.
For G38C G56C the value was 0.516.
Turning to A40G C49G U59G G67C, the yeast fitness worked out at 0.706.
Turning to G39C G44A C62G, the yeast fitness came out at 0.589.
For A40U G52C the value was 0.608.
Consider G39A G68A, for which the yeast fitness amounted to 0.853.
The value for G39A G68C was 0.806; that for G39A C46A A65U was 0.581.
The value for G41A U59G A69C was at most 0.5.
G38C A70G: the yeast fitness was 0.756.
A40G G50A: the yeast fitness stood at 0.944.
The value for A40C C46U C55G A70U was 0.503.
For G38C G44C C46A the value was 0.814; for A40G A69U, 1.06.
The value for G39C C55U was 0.572; that for A40U G52C C60G was at most 0.5.
A40G C46U U53G: the yeast fitness was at most 0.5.
Turning to A40C A45C A65G G68U, the yeast fitness is at most 0.5.
For the variant A40G U64A, the yeast fitness was 0.737.
For A40C G41A U47A G67C the value was 0.637.
For A40G G44C A57G C60A the value was at most 0.5; for G38C G67U, 0.549; for G38C G67A, 0.769.
A40G C46A C61U G67A: the yeast fitness was at most 0.5.
The value for A40G C49U U59A was 0.572; that for A40G G52A G56U was at most 0.5; that for G39C A43C A45G C60G was at most 0.5.
For A40U G67A the value was 0.82; for A40G A43C, 1.04.
Turning to A40G A43G, the yeast fitness amounted to 0.787.
A40G A43U: the yeast fitness turned out to be 0.995.
Turning to G39C A40U, the yeast fitness came to 0.73.
For G39C A40G the value was 0.67; for G39A C62U, 1.05; for A40G C61U G68A, at most 0.5.
The value for A40U U64A was 0.675; that for G39C C55G U59A G63A was at most 0.5; that for A40U C49U C61U A70G was at most 0.5.
Consider G38C G41C C61U, for which the yeast fitness was at most 0.5.
For A40U U64C A70U the value was 0.727; for A40G G67A A69C, 0.513.
For the variant G38C U53C A57U, the yeast fitness was at most 0.5.
For G41A C46G G48A U54C C55U A70C the value was 0.542; for G41A G67U A69C, at most 0.5.
With A40U U53A C61U, the yeast fitness is at most 0.5.
For the variant A40U C66U, the yeast fitness turned out to be 0.904.
The value for A40U C66G was 0.71.
G38C G50A U64C: the yeast fitness came out at 0.832.
G38C C49U U54A A65C: the yeast fitness is at most 0.5.
As to G39U G52A G67U, the yeast fitness is at most 0.5.
For G39C A40U A65C the value was at most 0.5; for A40U A43C U59C, 0.752; for A40U A45C, 0.871.
The value for G39C U47A A57C was at most 0.5.
Consider A40U U47C A65C, for which the yeast fitness was 0.534.
The value for G39C A43G A57C was at most 0.5; that for G39C C49G C66U was at most 0.5.
For G39A C61G the value was 0.585.
Regarding A40U G67A A70C, the yeast fitness was 0.572.
On to G38C C62U, for which the yeast fitness is 0.687.
Regarding A40G C60U, the yeast fitness came out at 0.674.
For the variant A40G A43U C49U C66U, the yeast fitness is at most 0.5.
Consider A40G C62U A65U, for which the yeast fitness was at most 0.5.
In the case of G38C G41A C55U G67C, the yeast fitness was at most 0.5.
As to A40G G48C, the yeast fitness was 0.866.
For A40G G48A the value was 1.01; for G39A G44A, 0.846; for A40G G51A C55U, 0.556.
For G38C G48A C61A G67C the value was at most 0.5; for A40U A43C G52A, 0.667.
The value for G39A C46U U59A A70C was at most 0.5; that for G39C G48C C62G was at most 0.5.
Turning to G38C A42C A65C, the yeast fitness is at most 0.5.
Regarding A40C A43G C61G C66U, the yeast fitness worked out at 0.683.
The value for A40C G52C C66U G67A was at most 0.5; that for A40U A42G C55A was at most 0.5; that for G38C G51A G58A was 0.517.
On to A40G C62A, for which the yeast fitness stood at 0.641.
For the variant A40G C62U, the yeast fitness was determined as 0.715.
For G39A A42C C66U the value was 0.542; for G39A C60U C62A, 0.505; for G38U A40G C49U, at most 0.5.
For A40G C46G U53G U64G, the yeast fitness was at most 0.5.
As to A40C A57U, the yeast fitness is 0.789.
A40C A57C: the yeast fitness turned out to be 0.637.
For G39A U47C the value was 1; for A40C A45C, 0.616; for G41A A43G, 0.81.
With A40C G41C G68C, the yeast fitness is 0.542.
The value for A40C C55G A69U was at most 0.5; that for G41A G51A C66A was at most 0.5; that for G39U A40C C66A A69U was 0.642.
For A40U U54C C62U the value was 0.528; for G39A G56C C66A, at most 0.5.
The value for A40U C49U C62U A69G was 0.904; that for G41A G63C was 0.715; that for G41A G63A was 0.893.
A40C A42U U53C C61G: the yeast fitness was at most 0.5.
For G38C G63C A65G the value was at most 0.5; for G41A C60G U64C A65G, at most 0.5.
Regarding A40G G58C C61G A65C, the yeast fitness is at most 0.5.
For G38C C46G G51C A57C C61U the value was at most 0.5.
With G41A A45U G58U C60A, the yeast fitness was found to be 0.583.
Take G41A A43G C66A: the yeast fitness was at most 0.5.
Turning to G41A A42C, the yeast fitness was 0.726.
For G41A A42G the value was 0.911; for A40G G58A A69U, 1.04; for A40U G50A, 0.801.
For A40U G50C, the yeast fitness is 0.726.
Turning to A40G C46U U64C, the yeast fitness is 0.607.
The value for G39C C60G G67C was at most 0.5; that for G38C C55A was 0.508; that for A40C C61A was 0.716.
For A40C C61U the value was 0.799; for A40C G48A C60G, 0.683; for G41A A43G C60U A70C, 0.542.
G39A C62U A70U: the yeast fitness worked out at 0.593.
With G38C A42G A70C, the yeast fitness is at most 0.5.
The value for A40G C55A C61U was at most 0.5; that for A40U C49U C62A C66A was at most 0.5.
Take G38C G44A A65G: the yeast fitness is at most 0.5.
Turning to G39A A70G, the yeast fitness was determined as 0.871.
Take G39A A70U: the yeast fitness was 0.915.
For G38C A69U A70C the value was 0.557; for G39C A42C C62U A69C, at most 0.5.
The value for G41A U47C was 0.931.
The value for G41A A70U was 0.977; that for G41A A70C was 0.901; that for A40G C46A was 1.04.
For the variant G39A A42G G67C, the yeast fitness is at most 0.5.
In the case of G39C C49A G51A, the yeast fitness was at most 0.5.
For A40C A42C G68C, the yeast fitness came to 0.569.
The value for G39C C55G C66U was at most 0.5; that for G39C G58C was 0.83.
The value for G39A G67C was 0.825.
The value for A40C A57C C61A was at most 0.5; that for A40C A43C was 1.04.
Consider G39A G52C, for which the yeast fitness is 0.612.
For the variant G38C C49G, the yeast fitness came to 0.743.
On to A40G A43U C46G C49G C62U, for which the yeast fitness stood at 0.532.
As for A40G C61U A70U, the yeast fitness came out at 0.612.
As for G39A C46U, the yeast fitness stood at 0.978.
The value for A40U A42G was 0.983; that for A40C A57U G58A was 0.644; that for G41A C49U A70U was 0.708.
With G41A G48C C49U G68A, the yeast fitness was at most 0.5.
Consider A40U A65C A69U, for which the yeast fitness came out at 0.699.
The value for G38C G48A was 0.744.
The value for G39C A43G G48C G50A was at most 0.5; that for G41A C60G G67A was 0.534; that for G38C A65U C66U was 0.657.
With G39C C46G A70U, the yeast fitness turned out to be 0.603.
For the variant G38C A65C, the yeast fitness is 0.578.
The value for G38C A65U was 0.723; that for G38C C62A G67C was at most 0.5; that for A40G G41A C55U was at most 0.5.
The value for A40U A42G G63A was 0.511.
In the case of A40U C55A, the yeast fitness is 0.584.
Consider G38C C46G C49G G51C C61U, for which the yeast fitness turned out to be 0.593.
Regarding G41A A45U U47A C62U A69U, the yeast fitness is at most 0.5.
The value for A40G G48A A65C G67C was at most 0.5; that for A40C A69G was 0.985.
As for G41A C46G G50A C62A, the yeast fitness was 0.537.
For G41A U47A C49U U59C G67C A70U the value was 0.532.
